According to PubChem BioAssay AID493091 (Sanford-Burnham Center for Chemical Genomics, 2011):
“And” between values parts separate entries of the source, which are not always exact repeats. Equal values may be shown once. In all, about 340,000 compounds went through this assay and about 3,000 (0.88%) were called active.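 How the source made its calls: active means inhibition above about 50% at 20 µM (limit read from the data); inactive means the rest.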 Only a selection was taken, and actives are over-represented in it overall. The source holds several records for some structures; these can differ, active in one and inactive in another.

target: Carboxy-terminal domain RNA polymerase II polypeptide A small phosphatase 1 (Homo sapiens) (UniProt Q9GZU7); assay: inhibition of human SCP1 dephosphorylation activity – biochemical, colorimetric, uHTS, primary screen (AID 493091); conditions: Recombinant Scp1, phosphopeptide, malachite green phosphate absorbance; at 20 µM; stronger effect = higher value;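 further: plate controls were DMSO wells with enzyme for no effect and wells lacking enzyme for full effect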
In short: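 System: SCP-1 catalytic domain; Reagent: Phospho 17-mer peptide substrate; Doses: one concentration, 20 µM, with 1.0% DMSO; Incubation: 45 min room-temperature reaction, 5 min colour, 30 min stabiliser; Signal: Phosphate-binding colour reagent, absorbance read at 630 nm.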

Sequence of Carboxy-terminal domain RNA polymerase II polypeptide A small phosphatase 1 (Homo sapiens) (Q9GZU7 76-261 limits assumed): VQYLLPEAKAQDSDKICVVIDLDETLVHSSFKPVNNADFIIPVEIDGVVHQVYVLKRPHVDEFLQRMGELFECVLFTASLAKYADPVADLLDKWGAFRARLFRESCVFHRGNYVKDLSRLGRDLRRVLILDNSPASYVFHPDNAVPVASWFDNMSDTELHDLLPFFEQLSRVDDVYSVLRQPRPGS

| Compound | inhibition |
| --- | --- |
| CCc1ccc(NC(=O)CS(=O)CC(=O)N2CCN(c3ccccc3F)CC2)cc1 (stereo not given) | -3.07% (inactive) |
| COc1ccc(NC2CCCN(C(=O)c3ccncc3)C2)cc1 (stereo not given) | 3.08% (inactive) |
| Cc1cc(C(=O)OCC(=O)N2c3ccccc3NC(=O)C2(C)C)c(C)n1-c1ccccc1 | -10.3% (inactive) |
| C=CCn1cc(C(=O)NCc2ccc(Cl)cc2)c(=O)c2cc(S(=O)(=O)N(CC)CC)ccc21 | -4.15% (inactive) |
| Cc1cc(C(=O)OCC(=O)NCc2ccco2)c(C)n1-c1ccccc1 | 73.1% (active) |
| Cc1cc(C)nc(SCc2cn3c(C)cc(C)nc3n2)n1 | -3.52% (inactive) |
| COc1ccc(CCNC(=O)COC(=O)c2cnc(Cl)c(Cl)c2)cc1 | -7.74% (inactive) |
| Nc1ccc(C(=O)NCc2ccccc2)cc1 | -1.69% (inactive) |
| Cc1ccc(S(=O)(=O)NCC(C)NS(C)(=O)=O)cc1 (stereo not given) | -4.62% (inactive) |
| O=C(O)c1ccccc1/C=N/Nc1ccc(S(=O)(=O)Nc2ccc(Cl)cc2)cc1[N+](=O)[O-] | -7.5% (inactive) |
| O=S1(=O)CC/C(=N\Nc2ccc(F)cc2)c2ccsc21 | -1.87% (inactive) |
| O=C(Nc1nnc(SCc2ccccc2Cl)s1)c1cccc([N+](=O)[O-])c1 | -14% (inactive) |
| COCCCNc1nc2ccccc2nc1NS(=O)(=O)c1ccc(F)cc1 | 54.7% (active) |
| Cc1ccn2c(=O)nc(SCC(=O)NCc3ccc(F)cc3)nc2c1 | 16.3% (inactive) |
| CCOc1cc(C(=O)O)ccc1OCCOc1ccccc1 | 6.63% (inactive) |
| COc1cccc2sc(N(CCCN(C)C)C(=O)CCS(=O)(=O)c3ccccc3)nc12 | 8.55% (inactive) |
| COc1ccc(Cc2nnc(NS(=O)(=O)Cc3ccccc3)s2)cc1 | -2.23% (inactive) |
| Cc1cccc(Cn2cnc3c(N)c(C)c(C)cc32)c1 | -2.5% (inactive) |
| O=C(c1ccc2c(c1)OCO2)N1CCNc2ccccc2C1 | 54.2% (active) |
| CC(NC(=O)COc1ccc(-c2ccccc2)cc1)C1CCCO1 (stereo not given) | -2.02% (inactive) |
| C=C1CCN([C@H](C(=O)NCc2cc(OC)c(OC)c(OC)c2)C(C)C)S(=O)(=O)c2ccccc21 | -5.59% (inactive) |
| Cc1ccc(-c2nc(CS(=O)CC(=O)N3CCN(c4ncccn4)CC3)c(C)o2)cc1 (stereo not given) | 13.2% (inactive) |
| O=C(CCNC(=O)c1ccccc1Cl)NCc1ccco1 | 18.8% (inactive) |

| Compound | inhibition |
| --- | --- |
| C#CCOCCOCCOCCNc1nc(N2CCN(C(=O)CCCCCCCCCCNC(=O)[C@H](CCCCN)n3cc(C)nn3)CC2)nc(N2CCN(C(=O)CCCCCCCCCCNC(=O)[C@H](CO)n3cc(CCCSC)nn3)CC2)n1 | 26.8% (inactive) |
| O=C(Nc1cc(S(=O)(=O)N2CCCCC2)ccc1Cl)C1COc2ccccc2O1 (stereo not given) | 55.3% (active) |
| CCCn1nc(NS(=O)(=O)c2ccc(F)cc2)c2cc3ccccc3nc21 | 3.78% (inactive) |
| CC(=O)CSc1nc(CCc2ccccc2)c(C#N)c(=O)[nH]1 | -7.04% (inactive) |
| COc1ccc(NS(=O)(=O)c2ccc(N3CCN(CCO)CC3)c([N+](=O)[O-])c2)cc1 | -2.43% (inactive) |
| CN(C)C(CNC(=O)c1ccc(S(=O)(=O)NCc2ccco2)cc1)c1ccccc1 (stereo not given) | -0.87% (inactive) |
| O/N=C1\CC2(Cc3nonc31)OCCO2 | -5.88% (inactive) |
| O=C(c1cc2c(s1)CCC2)N1CCN(c2ccccc2)CC1 | 51.2% (active) |
| Cc1cc(C)cc(N(CC(=O)NCC2CCCO2)S(=O)(=O)c2c(C)noc2C)c1 (stereo not given) | -3.08% (inactive) |
| O=C(NN1C(=O)C2C3C=CC(O3)C2C1=O)c1ccncc1 (stereo not given) | 0.55% (inactive) |
| O=C(Cc1ccccc1Cl)N1CCN(c2ccccn2)CC1 | -2.92% (inactive) |
| CCC(C)NC(=O)N[C@@H](CCSC)C(=O)O (stereo not given in full) | -4.53% (inactive) |
| COc1ccc(CC(=O)N2N=C(C)CC2(O)C(F)(F)F)cc1 (stereo not given) | -2.15% (inactive) |
| Cc1cccc2sc(N(CCCN(C)C)C(=O)CCS(=O)(=O)c3ccccc3)nc12 | 5.73% (inactive) |
| CCOc1cc(NC(=O)CCl)c(OCC)cc1NC(C)=O | -1.31% (inactive) |
| CCOc1ccc(Nc2nc(Cc3nnc(SCC(=O)NC4CCCC4)n3C)cs2)cc1 | -5.22% (inactive) |
| CC(=O)N1CCN(S(=O)(=O)c2cccc(C(=O)NC3CCC(C)CC3)c2)CC1 (stereo not given) | 5.39% (inactive) |
| CN(C(=O)COC(=O)c1cc(-c2ccco2)nc2ccccc12)C1CCS(=O)(=O)C1 (stereo not given) | 88.8% (active) |
| N#C/C=C/N1CCN(Cc2ccc3c(c2)OCO3)CC1 | -12.3% (inactive) |
| Nc1nc(NCC(=O)O)nc(N2CCCCCC2)c1[N+](=O)[O-] | 6.19% (inactive) |
| Cc1ccc(C(=O)Nc2sc(Cc3ccc4c(c3)OCO4)c(C)c2C(N)=O)cc1 | -8.44% (inactive) |
| C=CCOc1ccc(/C=C/C(=O)OCC(=O)NC(C)c2ccc(F)cc2)cc1 (stereo not given) | 1.27% (inactive) |
| CCN1/C(=C/c2ccc3ccc(C)cc3[n+]2CC)Sc2ccccc21 | 64.2% (active) |

| Compound | inhibition |
| --- | --- |
| COc1ccc(/C=C/C2=CC(C)(C)NC(=S)N2)c(OC)c1 | -2.22% (inactive) |
| CCNc1ccc(C(=O)OCC(=O)N2c3ccccc3NC(=O)C2(C)C)cc1[N+](=O)[O-] | -9.83% (inactive) |
| N#CC1=C(SCc2ccc(C#N)cc2)N=C(N)C(c2nc(-c3ccccc3)cs2)C12CCCCC2 (stereo not given) | -1.99% (inactive) |
| COc1ccc(S(=O)(=O)NCCCCOc2ccc(Cl)cc2)cc1 | -3.96% (inactive) |
| COc1ccc(OC)c(NC(=O)CSc2nc(-c3ccccc3)cc(=O)[nH]2)c1 | 81.5% (active) |
| Cn1c(N)c(C(=O)COC(=O)c2cnc(Cl)c(Cl)c2)c(=O)n(C)c1=O | -5.15% (inactive) |
| C/C(=N\Nc1ncc(Cl)cc1Cl)c1ccc(S(=O)(=O)NCc2ccco2)cc1 | -6.85% (inactive) |
| C=CCC(Nc1ccccc1)c1cccc(OC)c1OC (stereo not given) | 0.9% (inactive) |
| O=c1c2cc(-c3ccccc3)sc2nc2n1N=C(c1cccs1)CS2 | 79.1% (active) |
| COCCN(C(=S)Nc1cccc(Cl)c1C)C(C)c1ccco1 (stereo not given) | -5.75% (inactive) |
| O=C(COC(=O)c1ccco1)NCc1ccc(Cl)cc1 | -4.57% (inactive) |
| Cc1cc(C)nc(NS(=O)(=O)c2ccc(N3C(=O)C4CCCCC4C3=O)cc2)n1 (stereo not given) | -3.6% (inactive) |
| COc1cc(/C=C/c2ccc(/C=C/c3cc(OC)c(OC)c(OC)c3)cc2)cc(OC)c1OC | 4.65% (inactive) |
| N#CCC(=O)Nc1ccc(C(=O)OCC(=O)Nc2sc3c(c2C#N)CCCC3)cc1 | 1.62% (inactive) |
| CCN(CC)S(=O)(=O)c1ccc(N2CCOCC2)c(NC(=O)C2COc3ccccc3O2)c1 (stereo not given) | -9.66% (inactive) |
| C=CCn1c(=S)[nH]c2scc(-c3ccco3)c2c1=O | 67.9% (active) |
| O=C(O)c1ccc(N/N=C/c2ccc3ncccc3c2)cc1 | 50.4% (active) |
| COc1cccc(NC(=O)Cn2cnc3sc(C)c(S(=O)(=O)N4CCN(C)CC4)c3c2=O)c1 | -1.94% (inactive) |
| CCOC(=O)N1CCN(c2c(NCCN3CCN(c4ccccc4F)CC3)c(=O)c2=O)CC1 | -8.45% (inactive) |
| CC1CC(c2ccccc2)n2nc(NC(=O)c3cccs3)nc2N1 (stereo not given) | 2.86% (inactive) |
| CNC1(c2nnnn2-c2c(C)cccc2C)CCOC(C)(C)C1 (stereo not given) | -10.7% (inactive) |
| CCc1ccc(C2C(C#N)=C(N)N(N3CCOCC3)C3=C2C(=O)CC(C)(C)C3)s1 (stereo not given) | 8.56% (inactive) |
| Cc1cc(/C=C2\SC(=O)N(C)C2=O)c(C)n1-c1cccc(C(=O)O)c1 | 54.7% (active) |

| Compound | inhibition |
| --- | --- |
| COc1ccc(OC)c(NC(=O)CSc2nc(N)c(-c3ccccc3)c(=O)[nH]2)c1 | 3.19% (inactive) |
| O=C(COC(=O)c1ccccc1O)NCc1ccco1 | 67.2% (active) |
| CCCCCN1CC(O)=C(c2ccccc2)C1=N | -2.2% (inactive) |
| COc1ccccc1CN1CCNC(=O)C1CC(=O)N(C)CC1CCOCC1 (stereo not given) | -2.19% (inactive) |
| COc1cccc(NC(C)=[N+](C)CCNS(=O)(=O)c2ccc(Cl)cc2)c1 | 105% (active) |
| Cc1noc(C)c1NC(=O)Nc1ccc2c(c1)C(=O)N([C@H](C)CO)C[C@H](C)[C@@H](CN(C)C(=O)Nc1ccc(C(F)(F)F)cc1)O2 | 50.3% (active) |
| CCOC(=O)C1=C(NC(=S)NC(=O)c2ccccc2)c2ccccc2CC1(C)C | -6.2% (inactive) |
| CCOC(=O)C1CCCN(C(=O)/C=C/c2ccc(OC)cc2)C1 (stereo not given) | 0.29% (inactive) |
| CO/N=C(\C(=O)N[C@@H]1C(=O)N2C(C(=O)O)=C(COC(C)=O)CS[C@H]12)c1csc(N)n1 (stereo in doubt) | 69.7% (active) and 11.4% (inactive) and 72.2% (active) |
| O=C(C(NS(=O)(=O)c1cccc2nsnc12)c1ccccc1)N1CCN(c2ccccn2)CC1 (stereo not given) | -0.35% (inactive) |
| O=C(COc1ccc(-n2cnnn2)cc1)Nc1ccccc1Cl | 58.7% (active) |
| Cn1c(N)c(C(=O)COC(=O)c2ccc3ccccc3c2)c(=O)n(C)c1=O | 53% (active) |
| COc1cccc2cc(C(=O)N(C)C)c(=O)oc12 | -2.27% (inactive) |
| CC12CCC(C(=O)N3CCN(c4ncccn4)CC3)(c3nc4ccccc4nc31)C2(C)C (stereo not given) | -9.3% (inactive) |
| COc1ccccc1OCCOc1ccc(/C=C2\C(=N)N3N=C(C)SC3=NC2=O)cc1 | -7.04% (inactive) |
| CCn1ncc(CNC(=O)C2(C)CC2(Br)Br)c1C (stereo not given) | -6.32% (inactive) |
| CC(C)C(=O)NC(NC(=S)NC1CCS(=O)(=O)C1)C(Cl)(Cl)Cl (stereo not given) | -9.76% (inactive) |
| CC1CC(C)CN(S(=O)(=O)c2cccc3nonc23)C1 (stereo not given) | -1.81% (inactive) |
| CC(Oc1ccc(-c2ccccc2)c(F)c1)c1ccn(S(=O)(=O)c2cccc3ccccc23)n1 (stereo not given) | -13.9% (inactive) |
| CC(=O)c1cccc(NC(=O)c2cc(C)nn2-c2ccccc2)c1 | -21.8% (inactive) |
| COc1ccc2oc(C(=O)NCC(Cc3ccccc3)N(C)C)c(C)c2c1 (stereo not given) | -2.96% (inactive) |
